Here are results for 24 compounds from ChEMBL document CHEMBL2016450, “Design, synthesis, and biological evaluation of chalcone oxime derivatives as potential immunosuppressive agents” (Bioorg Med Chem Lett, 2012).

Each structure is given as a SMILES string. pIC50: −log10 of the molar value. Activity calls are given as the source filed them. No cut-off for these calls is given here.

The nature of data set [1]: Immunosuppressive activity in anti-CD3/[…] co-stimulated Balb/c mouse lymph node cells assessed as inhibition of cell proliferation after 72 hrs by ELISA. It counts as functional. In a few lines: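 Lymph node cells co-stimulated with anti-CD3/anti-CD28. The IC50 is the concentration inhibiting proliferation by 50% relative to control values. Cyclosporin A served as the reference control.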
Background: ELISA stands for enzyme-linked immunosorbent assay.

Data set [2] can be described thus: Cytotoxicity against Balb/c mouse lymph node cells after 48 hrs by MTT assay. It counts as cell-based. In a few lines:
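Naïve lymph node cells; the CC50 is the concentration giving 50% cell survival. Cyclosporin A served as the reference control.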
Background: Tetrazolium assays rely on reduction of a dye to a coloured formazan, in cell work by metabolically active cells.

Data set [3] in a line: Selectivity index, ratio of CC50 for Balb/c mouse lymph node cells to IC50 for anti-CD3/[…] co-stimulated mouse Balb/c mouse lymph node cells. It counts as functional. The procedure, abridged:
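The selectivity index is CC50 on unstimulated lymph node cells divided by IC50 for proliferation of anti-CD3/anti-CD28 co-stimulated lymph node cells, both relative to control values.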

For data set [4], the species on record is Mus musculus. Description: Induction of apoptosis in anti-CD-3/[…] co-stimulated Balb/c mouse lymph node cells assessed as PARP cleavage at 10 to 40 ug/ml after 24 hrs by Western blot analysis. It counts as functional. A general note: In western blotting, separated proteins are transferred to a membrane and probed.
The nature of data set [5]: Induction of apoptosis in anti-CD-3/[…] co-stimulated Balb/c mouse lymph node cells assessed as apoptotic cells at 20 ug/ml after 24 hrs by annexin V/PI staining-based flow cytometric analysis. It counts as functional. In a few lines:
(§1)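 Lymph node cells isolated from naïve mice were cultured with anti-CD3/anti-CD28 plus compound at 10, 20 or 40 µg/mL for 24 h. Cells were stained with Annexin V-FITC/PI and apoptotic cells were counted by flow cytometry.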

A short description of data set [6]: Induction of apoptosis in anti-CD-3/[…] co-stimulated Balb/c mouse lymph node cells assessed as apoptotic cells at 10 ug/ml after 24 hrs by annexin V/PI staining-based flow cytometric analysis. It counts as functional. The procedure, abridged: as §1
The species named for data set [7] is Mus musculus. Briefly: Induction of apoptosis in anti-CD-3/[…] co-stimulated Balb/c mouse lymph node cells assessed as caspase 3 cleavage product p17 formation after 24 hrs by Western blot analysis. It counts as functional. The procedure, abridged: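 Anti-CD3/anti-CD28 co-stimulated lymph node cells were treated with compound across a dose series. Lysates were probed by Western blot with an anti-cleaved caspase-3 antibody that recognises the p17 cleavage fragment.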

Data set [8] is filed under the species Mus musculus. Briefly: Induction of apoptosis in anti-CD-3/[…] co-stimulated Balb/c mouse lymph node cells assessed as apoptotic cells after 24 hrs by annexin V/PI staining-based flow cytometric analysis. It counts as functional. In a few lines:
as §1

Data set [9] in a line: Induction of apoptosis in anti-CD-3/[…] co-stimulated Balb/c mouse lymph node cells assessed as apoptotic cells at 40 ug/ml after 24 hrs by annexin V/PI staining-based flow cytometric analysis. It counts as functional. In a few lines:
as §1

One may read the pIC50 as the IC50 on a negative log10 scale, so that one unit is a factor of ten. As a reminder, the CC50 is the concentration at which the toxic effect on the cells reaches its halfway point. A lower CC50 goes with harm at low concentration. As to `COc1ccc(C(/C=C/c2cccs2)=N/O)cc1`, the pIC50 in data set [1] was 5.07. The compound further displayed a CC50 at 48 h in [2] of 10.6 µM. Also, the “Ratio CC50/IC50” value in data set [3] is on record as 1.25.
The matching figures for `COc1ccc(C(/C=C/c2ccc(Cl)cc2Cl)=N/O)cc1`: 4.95, 25 µM and 2.24.
On the same counts, the results for `O/N=C(\C=C\c1cccs1)c1ccc(Br)cc1` are 4.95, 15.3 µM and 1.38.
`COc1ccc(/C=C/C(=N\O)c2ccc(OC)cc2)cc1`: the outcome in data set [4] was Active. For the same compound, the Activity in data set [5] was 34.05%; in data set [6], 25.83%; in data set [7], “Dose-dependent effect”; in data set [8], “Dose-dependent effect”; in [9], 96.46%. The negative logarithm of the IC50 (pIC50) in data set [1] was 4.91. Besides, in [2], it took 2170 µM to reach half-maximal cytotoxicity (CC50 at 48 h). Further, in [3], the “Ratio CC50/IC50” value was 176.69.
Turning to `Cc1ccc(C(/C=C/c2ccc(Cl)cc2)=N/O)cc1`, the pIC50 in [1] was 4.94. This compound also had a CC50 at 48 h in data set [2] of 21.3 µM. Further, in data set [3], the “Ratio CC50/IC50” value was 1.84.
The matching figures for `Cc1ccc(C(/C=C/c2ccc(F)cc2)=N/O)cc1`: 4.95, 13.2 µM and 1.17.
As for `COc1ccc(C(/C=C/c2ccccc2)=N/O)cc1`, the pIC50 in data set [1] was 4.93. The compound further showed a CC50 at 48 h in data set [2] of 28.6 µM. Moreover, the “Ratio CC50/IC50” value in data set [3] is 2.42.
For the compound `O/N=C(\C=C\c1ccc(Cl)c(Cl)c1)c1ccc(Br)cc1`, in data set [1], the negative logarithm of the IC50 (pIC50) was greater than 5.30. Further, in data set [2], the CC50 at 48 h was less than 5 µM.
Turning to `COc1ccc(/C=C/C(=N\O)c2ccc(C)cc2)cc1`, the pIC50 in data set [1] was 5.20. The same compound gave a CC50 at 48 h in data set [2] of 117 µM. The “Ratio CC50/IC50” value in data set [3] was determined as 18.82.
The matching figures for `O/N=C(\C=C\c1cccs1)c1ccc(Cl)cc1`: 5.02, 11.8 µM and 1.23.
Turning to `COc1ccc(C(/C=C/c2ccc(Cl)cc2)=N/O)cc1`, in data set [1], the pIC50 is 4.94. This compound also returned a CC50 at 48 h in data set [2] of 291 µM. Also, the “Ratio CC50/IC50” value in data set [3] amounted to 25.31.
The matching figures for `O/N=C(\C=C\c1ccc(Cl)cc1)c1ccc(Cl)cc1`: 5.04, 14.1 µM and 1.54.
Consider `COc1ccc(/C=C/C(=N\O)c2ccc(Cl)cc2)cc1`, for which the pIC50 in [1] was 5.23. Further, it took 24.3 µM to reach half-maximal cytotoxicity in data set [2] (CC50 at 48 h). The “Ratio CC50/IC50” value in data set [3] was 4.16.
On the same counts, the results for `O/N=C(\C=C\c1ccc(Cl)cc1)c1ccc(F)cc1` are 4.96, 14.8 µM and 1.36.
On the same counts, the results for `COc1ccc(/C=C/C(=O)c2ccc(OC)cc2)cc1` [4,4'-DIMETHOXYCHALCONE] are 4.63, 1790 µM and 75.98.
The matching figures for `COc1ccc(C(/C=C/c2ccc(F)cc2)=N/O)cc1`: 4.96, 13.5 µM and 1.23.
Turning to `O/N=C(\C=C\c1ccc(F)cc1)c1ccc(Br)cc1`, in data set [1], the pIC50 was 4.88. The CC50 at 48 h in data set [2] was 20.3 µM. Further, in [3], the “Ratio CC50/IC50” value worked out at 1.53.
On the same counts, the results for `O/N=C(\C=C\c1ccc(F)cc1)c1ccc(Cl)cc1` are 4.97, 11.5 µM and 1.08.
On the same counts, the results for `COc1ccc(C(=O)/C=C/c2ccc(Br)cc2)cc1` are 4.60, 93.7 µM and 3.73.
On the same counts, the results for `Cc1ccc(C(/C=C/c2ccc(Br)cc2)=N/O)cc1` are 4.94, 34.2 µM and 2.94.
For `COc1ccc(/C=C/C(=N\O)c2ccc(Br)cc2)cc1`, the pIC50 in data set [1] was greater than 5.30. Further, the CC50 at 48 h in data set [2] came out at 23.7 µM. Also, in data set [3], the “Ratio CC50/IC50” value is given as greater than 4.75.
On to `O/N=C(\C=C\c1ccc(Cl)cc1)c1ccc(Br)cc1`, for which the pIC50 in data set [1] is 4.83. Besides, half-maximal cytotoxicity in data set [2] (CC50 at 48 h) was put at 24.7 µM. Also, the “Ratio CC50/IC50” value in [3] stood at 1.68.
Regarding `COc1ccc(C(/C=C/c2ccc(Br)cc2)=N/O)cc1`, the Activity in data set [5] was 32.25%; in [6] it was 22.71%; in data set [7], “Dose-dependent effect”; in [8], “Dose-dependent effect”; in data set [9] it was 40.63%. Further, the pIC50 in data set [1] was 4.86. Besides, it took 737 µM to reach half-maximal cytotoxicity in data set [2] (CC50 at 48 h). Also, the “Ratio CC50/IC50” value in [3] is listed as 52.93.
Turning to `Cc1ccc(C(/C=C/c2ccc(Cl)c(Cl)c2)=N/O)cc1`, the pIC50 in data set [1] was 5.20. For the same compound, in [2], the CC50 at 48 h amounted to 14.7 µM. In addition, in data set [3], the “Ratio CC50/IC50” value turned out to be 2.32.
